≈ marks a conversion by molar mass, not a printed value.
Columns and labels:
[1] = Selectivity ratio of IC50 for HEK293 cells to IC50 for human HT-29 cells; assay type: ADME, cell-based; settings: HEK293 cells versus HT-29 cells, read-out: Ratio IC50
[2] = Selectivity ratio of IC50 for HEK293 cells to IC50 for human MCF7 cells; assay type: ADME, cell-based; settings: HEK293 cells versus MCF7 cells, read-out: Ratio IC50
HEK293 = assay: Cytotoxicity against HEK293 cells assessed inhibition of cell proliferation after 3 days by MTT assay; settings: Homo sapiens, HEK293, 72 h
MCF7 = assay: Cytotoxicity against human MCF7 cells assessed inhibition of cell proliferation after 3 days by MTT assay; settings: MCF7, 72 h
HT-29 [3] = assay: Cytotoxicity against human HT-29 cells assessed inhibition of cell proliferation after 3 days by MTT assay; settings: HT-29, 72 h
HT-29 [4] = assay: Inhibition of VEGF protein secretion in human HT-29 cells at 10 ug/mL after 72 hrs by ELISA relative to control; assay type: functional; design: scale not given: the % may be the effect or the level left
HT-29 [5] = assay: Down regulation of VEGF gene expression in human HT-29 cells at 10 ug/mL after 48 hrs by RT-qPCR analysis relative to control; assay type: functional
How it was run: (§1)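 HT-29 or MCF-7 cells grown to 70–80% confluence, serum-starved 24 h, then exposed to compound in DMSO for 48 h; DMSO-only control. Total RNA extracted and transcript measured by RT-qPCR, normalized to β-actin and expressed as percentage of control. At least three measurements; mean ± SEM; one-sample t-test.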

HT-29 [6] = assay: Down regulation of hTERT gene expression in human HT-29 cells at 10 ug/mL after 48 hrs by RT-qPCR analysis relative to control; assay type: functional; how it was run: as §1
HT-29 [7] = assay: Down regulation of c-Myc gene expression in human HT-29 cells at 10 ug/mL after 48 hrs by RT-qPCR analysis relative to control; assay type: functional; how it was run: as §1

SMILES | selectivity ratio [1] | selectivity ratio [2] | IC50 (HEK293) [µg/mL] | IC50 (MCF7) [µg/mL] | IC50 (HT-29 [3]) [µg/mL] | Activity (HT-29 [4]) [%] | Activity (HT-29 [5]) [%] | Activity (HT-29 [6]) [%] | Activity (HT-29 [7]) [%]
Oc1cccc(/C=C/c2cccc(O)c2)c1 | 0.8 | 1 | 21 (≈ 98.9 µM) | 21 (≈ 98.9 µM) | 25.9 (≈ 122 µM) | – | – | – | –
COc1cccc(/C=C/c2ccc(N)cc2)c1 | 1.1 | 0.3 | 18 (≈ 79.9 µM) | 52 (≈ 231 µM) | 16.1 (≈ 71.5 µM) | 74 | 100 | 81 | 74
Nc1cccc(/C=C/c2ccccc2)c1 | 6.5 | 6 | 84 (≈ 430 µM) | 14 (≈ 71.7 µM) | 12.9 (≈ 66.1 µM) | 77 | 100 | 100 | 100
COc1ccccc1/C=C/c1cccc(O)c1 | 1.4 | 1 | 24 (≈ 106 µM) | 24.3 (≈ 107 µM) | 17 (≈ 75.1 µM) | 69 | 77 | 52 | 100
Nc1ccc(/C=C/c2ccc(O)cc2)cc1 | 0.03 | 0.4 | 0.8 (≈ 3.79 µM) | 2.2 (≈ 10.4 µM) | 30.6 (≈ 145 µM) | – | – | – | –
Oc1ccc(/C=C/c2ccccc2O)cc1 | 0.8 | 0.8 | 17.5 (≈ 82.5 µM) | 21 (≈ 98.9 µM) | 22 (≈ 104 µM) | – | – | – | –
COc1ccc(/C=C/c2ccccc2N)cc1 | < 0.1 | 1.4 | 0.6 (≈ 2.66 µM) | 0.4 (≈ 1.78 µM) | 73 (≈ 324 µM) | – | – | – | –
COc1ccccc1/C=C/c1ccccc1O | 0.7 | 0.8 | 15 (≈ 66.3 µM) | 17.9 (≈ 79.1 µM) | 23 (≈ 102 µM) | – | – | – | –
COc1cccc(/C=C/c2cccc(O)c2)c1 | 1.6 | 1.5 | 19 (≈ 84 µM) | 13 (≈ 57.5 µM) | 11.5 (≈ 50.8 µM) | 65 | 60 | 41 | 59
COc1ccccc1/C=C/c1ccc(O)cc1 | 1.7 | 2.2 | 41 (≈ 181 µM) | 19 (≈ 84 µM) | 24 (≈ 106 µM) | 67 | 46 | 100 | 100
Nc1cccc(/C=C/c2ccc(O)cc2)c1 | 0.1 | 1.2 | 7 (≈ 33.1 µM) | 6 (≈ 28.4 µM) | 51 (≈ 241 µM) | – | – | – | –
Nc1ccccc1/C=C/c1ccccc1 | 0.1 | 0.9 | 1.3 (≈ 6.66 µM) | 1.4 (≈ 7.17 µM) | 17 (≈ 87.1 µM) | 59 | 100 | 59 | 100
Nc1ccc(/C=C/c2cccc(O)c2)cc1 | 0.6 | 1 | 25 (≈ 118 µM) | 24.8 (≈ 117 µM) | 42 (≈ 199 µM) | – | – | – | –
Nc1ccc(/C=C/c2ccccc2O)cc1 | 0.6 | 1 | 21.4 (≈ 101 µM) | 23 (≈ 109 µM) | 37 (≈ 175 µM) | – | – | – | –
COc1ccc(/C=C/c2cccc(N)c2)cc1 | 0.7 | 0.5 | 11 (≈ 48.8 µM) | 23 (≈ 102 µM) | 16.3 (≈ 72.4 µM) | 73 | 89 | 96 | 100
CCCCCCCCCCCC(=O)Nc1ccc(/C=C/c2ccccc2)cc1 | < 0.1 | 1.7 | 10 (≈ 26.5 µM) | 5.8 (≈ 15.4 µM) | > 100 | – | – | – | –
Oc1ccccc1/C=C/c1ccccc1O | 0.9 | 1.1 | 24.3 (≈ 114 µM) | 23 (≈ 108 µM) | 25 (≈ 118 µM) | – | – | – | –
Nc1ccccc1/C=C/c1ccccc1O | 0.7 | 0.7 | 27 (≈ 128 µM) | 39 (≈ 185 µM) | 36 (≈ 170 µM) | – | – | – | –
CCCCCCCCCCCC(=O)Nc1cccc(/C=C/c2ccccc2)c1 | < 0.1 | 3.3 | 11.6 (≈ 30.7 µM) | 3.5 (≈ 9.27 µM) | > 100 | – | – | – | –

SMILES | selectivity ratio [1] | selectivity ratio [2] | IC50 (HEK293) [µg/mL] | IC50 (MCF7) [µg/mL] | IC50 (HT-29 [3]) [µg/mL] | Activity (HT-29 [4]) [%] | Activity (HT-29 [5]) [%] | Activity (HT-29 [6]) [%] | Activity (HT-29 [7]) [%]
Oc1cccc(/C=C/c2ccccc2O)c1 | 0.7 | 0.9 | 18 (≈ 84.8 µM) | 20.1 (≈ 94.7 µM) | 27 (≈ 127 µM) | – | – | – | –
CCCCCCCCCCCC(=O)Nc1ccccc1/C=C/c1ccccc1 | 6.4 | 1.3 | 16 (≈ 42.4 µM) | 12 (≈ 31.8 µM) | 2.5 (≈ 6.62 µM) | 79 | 37 | 53 | 45
COc1ccccc1/C=C/c1ccccc1N | < 0.1 | < 0.1 | 2.1 (≈ 9.32 µM) | > 100 | > 100 | – | – | – | –
Nc1ccccc1/C=C/c1cccc(O)c1 | 0.7 | 1.2 | 20 (≈ 94.7 µM) | 17 (≈ 80.5 µM) | 30 (≈ 142 µM) | – | – | – | –
COc1ccccc1/C=C/c1cccc(N)c1 | 1.8 | 1.2 | 45 (≈ 200 µM) | 38.7 (≈ 172 µM) | 25.3 (≈ 112 µM) | 75 | 67 | 52 | 45
Nc1cccc(/C=C/c2cccc(O)c2)c1 | > 2.3 | > 1.8 | > 100 | 54 (≈ 256 µM) | 43 (≈ 204 µM) | 92 | 52 | 58 | 54
COc1cccc(/C=C/c2cccc(N)c2)c1 | 0.8 | 0.5 | 16 (≈ 71 µM) | 34 (≈ 151 µM) | 19.6 (≈ 87 µM) | 73 | 23 | 100 | 34
COc1cccc(/C=C/c2ccccc2O)c1 | 0.8 | 1.1 | 20 (≈ 88.4 µM) | 18 (≈ 79.5 µM) | 26 (≈ 115 µM) | – | – | – | –
Nc1ccccc1/C=C/c1ccc(O)cc1 | < 0.1 | < 0.1 | 7 (≈ 33.1 µM) | 79 (≈ 374 µM) | > 100 | – | – | – | –
COc1ccccc1/C=C/c1ccc(N)cc1 | < 0.1 | 0.3 | 1 (≈ 4.44 µM) | 3.2 (≈ 14.2 µM) | 22 (≈ 97.7 µM) | – | – | – | –
COc1cccc(/C=C/c2ccccc2N)c1 | < 0.1 | < 0.1 | 0.5 (≈ 2.22 µM) | 6.1 (≈ 27.1 µM) | 21.2 (≈ 94.1 µM) | 51 | 100 | 35 | 79
COc1ccc(/C=C/c2ccc(O)cc2)cc1 | 0.2 | 0.3 | 3.9 (≈ 17.2 µM) | 11.3 (≈ 49.9 µM) | 17.4 (≈ 76.9 µM) | – | – | – | –
Nc1cccc(/C=C/c2ccccc2O)c1 | 3.2 | 3.9 | 96 (≈ 454 µM) | 24.7 (≈ 117 µM) | 30.4 (≈ 144 µM) | 76 | 38 | 52 | 37
COc1ccc(/C=C/c2cccc(O)c2)cc1 | 1.1 | 1.1 | 24 (≈ 106 µM) | 21 (≈ 92.8 µM) | 22 (≈ 97.2 µM) | 73 | 38 | 48 | 46
COc1ccc(/C=C/c2ccccc2O)cc1 [2-hydroxy-4'-methoxystilbene] | 2.1 | 1.2 | 21 (≈ 92.8 µM) | 17 (≈ 75.1 µM) | 10 (≈ 44.2 µM) | 69 | 41 | 72 | 58
Oc1ccc(/C=C/c2cccc(O)c2)cc1 [(E)-3,4'-STILBENDIOL] | 0.2 | < 0.1 | 1.1 (≈ 5.18 µM) | 23 (≈ 108 µM) | 6.9 (≈ 32.5 µM) | – | – | – | –
Nc1ccc(/C=C/c2ccccc2)cc1 [(E)-4-STYRYLANILINE] | 2.6 | 0.7 | 11.4 (≈ 58.4 µM) | 16 (≈ 81.9 µM) | 4.4 (≈ 22.5 µM) | 78 | 24 | 65 | 46
COc1cccc(/C=C/c2ccc(O)cc2)c1 [(E)-5-METHOXY-4'-STILBENOL] | 0.9 | 1.1 | 24 (≈ 106 µM) | 21 (≈ 92.8 µM) | 26 (≈ 115 µM) | – | – | – | –
Oc1ccc(/C=C/c2ccc(O)cc2)cc1 [TRANS-4,4'-DIHYDROXYSTILBENE] | < 0.1 | 0.2 | 1.2 (≈ 5.65 µM) | 6.8 (≈ 32 µM) | > 100 | – | – | – | –

— ChEMBL document CHEMBL3734660, “Inhibitory effect of cytotoxic stilbenes related to resveratrol on the expression of the VEGF, hTERT and c-Myc genes” (Eur J Med Chem, 2015)
